Residues, ends and D or L forms follow the SMILES beside them. *: point of attachment. Fmoc = O=C(OCC1c2ccccc2-c2ccccc21)*
Tests used:
Homo sapiens [1] = species on record: Homo sapiens; assay: Inhibition of chymotrypsin-like activity of human 20S immunoproteasome using Suc-LLVY-AMC as substrate at 5 uM after 90 mins by fluorescence assay
In short: (§1)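 Purified human 20S immunoproteasome or constitutive proteasome, 2-fold diluted in 20 mM Tris/Cl pH 8.0, 0.5 mM EDTA, 0.035% SDS, at 50 ng/well. The enzyme was preincubated with compound (5 µM, from DMSO) for 90 min at room temperature. Then 100 µM Suc-LLVY-AMC was added and AMC fluorescence (Ex 360/Em 460) was read for 90 min. […] Run in triplicate.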

Proteasome = assay: Inhibition of chymotrypsin-like activity of constitutive proteasome (unknown origin) using Suc-LLVY-AMC as substrate at 5 uM after 90 mins by fluorescence assay; format: subcellular; settings: Homo sapiens; in short: as §1
[2] = Inhibition of chymotrypsin-like activity of human 20S immunoproteasome using Suc-LLVY-AMC as substrate after 90 mins by fluorescence assay
Homo sapiens [3] = species on record: Homo sapiens; assay: Inhibition of chymotrypsin-like activity of human 20S immunoproteasome using Suc-LLVY-AMC as substrate at 1 uM after 90 mins by fluorescence assay

Row | SMILES | inhibition (Homo sapiens [1]) [%] | inhibition (Proteasome) [%] | IC50 [2] [µM] | inhibition (Homo sapiens [3]) [%]
1 | CCCCc1ccc2nc(-c3ccc(OC)cc3)cc(C(=O)NC[C@@H](C)C(=O)N3CCC[C@@H]3CO)c2c1 | 21 | 2 | – | –
2 | Cc1ccc(-c2cc(C(=O)NC[C@@H]3CCCO3)c3cc(CNS(=O)(=O)c4cccc(Cl)c4)ccc3n2)o1 | 85 | 20 | 1.7 | –
3 | CCC[C@H]1C[C@H](C(=O)N[C@@H]([C@@H]2O[C@H](SC)[C@@H](O)[C@@H](O)[C@@H]2O)[C@@H](C)O)N(C)C1 | 36 | 2 | 22 | –
4 | CC[C@H](C)[C@H](NC(=O)[C@H]([C@@H](C)CC)N(C)C(C)=O)C(=O)N[C@H](C(=O)N[C@@H](CC(C)C)C(=O)[C@@]1(C)CO1)[C@@H](C)O | – | – | – | 100
5 | O=C1CN(/N=C/c2ccc(-c3ccc(Cl)cc3)o2)C(=O)N1CCCCN1CCN(C[C@@H](O)c2ccccc2)CC1 | 25 | 16 | – | –

Second part, the compound after the results:

Row | inhibition (Homo sapiens [1]) [%] | inhibition (Proteasome) [%] | IC50 [2] [µM] | inhibition (Homo sapiens [3]) [%] | SMILES
6 | 62 | 15 | 4.9 | – | Cc1ccc(CSC[C@@H](NC(=O)c2cc(-c3ccccc3)nc3ccccc23)C(=O)NCCCN2CCCC2=O)cc1
7 | 31 | 33 | – | – | Cc1cccc(Nc2ccccc2C(=O)N[C@H](CC[S@+](C)[O-])C(=O)N[C@H](C)c2ccc(F)cc2)c1C
8 | 35 | 24 | – | – | NC(=O)CC[C@H](NC(=O)[C@H](Cc1cnc[nH]1)NC(=O)OCC1c2ccccc2-c2ccccc21)C(=O)N1CCC[C@H]1C(=O)O (Fmoc-His-Gln-Pro-OH)
9 | 14 | 6 | – | – | CC[C@@H](NC(=O)[C@@H](CC(C)C)NC(=O)OCc1ccccc1)C(=O)C(=O)NCCCN1CCOCC1
10 | 13 | 14 | – | – | O=C(C[C@@H]1CCN(CC2CC2)C[C@@H]1[C@H]1CC(c2ccccc2Cl)=NO1)NCCc1ccccn1

— ChEMBL document CHEMBL3352696, “Selective immunoproteasome inhibitors with non-peptide scaffolds identified from structure-based virtual screening” (Bioorg Med Chem Lett, 2014)
